Laboratory results as given in ChEMBL document CHEMBL1136765, “1,3-dioxolane-based ligands as a novel class of alpha1-adrenoceptor antagonists” (J Med Chem, 2003).

Experiments:
[1] = biological target: Alpha adrenergic receptor (1a and 1d) (Homo sapiens) (UniProt P35348+P25100); assay: Selectivity over human alpha-1d/alpha-1a receptor; assay type: protein assay
[2] = biological target: T1, Alpha-1D adrenergic receptor (Homo sapiens, UniProt P25100); assay: Affinity constant towards human recombinant Alpha-1D adrenergic receptor using [3H]prazosin (from CHO cells) as radioligand by radioligand binding assay; assay type: cell-based
T1 sequence (P25100 whole entry): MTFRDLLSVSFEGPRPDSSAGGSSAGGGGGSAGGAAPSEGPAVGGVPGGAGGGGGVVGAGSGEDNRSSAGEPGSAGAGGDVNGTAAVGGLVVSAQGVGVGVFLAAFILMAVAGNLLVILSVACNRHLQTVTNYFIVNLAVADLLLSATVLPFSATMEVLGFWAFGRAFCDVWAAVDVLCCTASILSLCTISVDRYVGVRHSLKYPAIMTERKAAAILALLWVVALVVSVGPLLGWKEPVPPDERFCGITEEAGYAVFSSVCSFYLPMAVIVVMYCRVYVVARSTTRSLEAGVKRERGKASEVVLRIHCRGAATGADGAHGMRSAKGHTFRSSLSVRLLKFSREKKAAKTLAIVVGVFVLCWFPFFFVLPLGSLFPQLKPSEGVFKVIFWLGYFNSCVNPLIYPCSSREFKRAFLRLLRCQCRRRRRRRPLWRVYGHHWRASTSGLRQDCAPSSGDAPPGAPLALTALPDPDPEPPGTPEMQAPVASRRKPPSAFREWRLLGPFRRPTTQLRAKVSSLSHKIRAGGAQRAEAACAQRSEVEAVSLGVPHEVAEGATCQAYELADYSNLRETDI
In short: (§1)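 Membranes of CHO cells stably expressing each cloned human α1 subtype (30 µg protein) incubated with 0.1-0.4 nM [3H]prazosin in 50 mM Tris-HCl pH 7.4, 30 min at 25 °C, with competitor. Nonspecific binding with 10 µM phentolamine. Stopped by ice-cold buffer and filtration on PEI-pretreated filters. IC50 by curve fitting, Ki via Cheng-Prusoff. Mean of two to three experiments in triplicate.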

[3] = biological target: T2, Alpha-1A adrenergic receptor (Rattus norvegicus) (UniProt P43140); assay: Inhibition of (-)-noradrenaline-induced contraction of rat prostatic vas deferens (alpha1A receptor); assay type: functional
T2 sequence (whole entry): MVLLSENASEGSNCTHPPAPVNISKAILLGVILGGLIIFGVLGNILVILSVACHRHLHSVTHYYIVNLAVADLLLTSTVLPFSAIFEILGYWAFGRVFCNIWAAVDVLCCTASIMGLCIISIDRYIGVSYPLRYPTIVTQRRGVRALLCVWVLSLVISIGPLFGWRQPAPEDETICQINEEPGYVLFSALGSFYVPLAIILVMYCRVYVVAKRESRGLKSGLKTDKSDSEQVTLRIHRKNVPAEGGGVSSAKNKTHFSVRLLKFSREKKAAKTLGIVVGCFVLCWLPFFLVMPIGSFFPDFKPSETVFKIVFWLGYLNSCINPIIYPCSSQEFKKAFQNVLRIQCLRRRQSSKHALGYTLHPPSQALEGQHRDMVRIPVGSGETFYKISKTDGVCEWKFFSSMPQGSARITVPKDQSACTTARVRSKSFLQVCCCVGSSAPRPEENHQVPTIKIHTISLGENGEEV
In short: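 Rat prostatic vas deferens portion equilibrated 60 min, washed every 15 min, primed twice with 10 µM noradrenaline, re-equilibrated 60 min; control noradrenaline concentration-response curve, then antagonist 30 min before repeat curve.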

[4] = Selectivity given as ratio of pKb value against Alpha-1D receptor to pKb value against Alpha-1B receptor in rat; assay type: functional
[5] = Selectivity over human alpha-1d/alpha-1b receptor
[6] = biological target: T3, Alpha-1A adrenergic receptor (Homo sapiens, UniProt P35348); assay: Affinity constant towards human recombinant Alpha-1A adrenergic receptor using [3H]prazosin (from CHO cells) as radioligand by radioligand binding assay; assay type: cell-based
T3 sequence (P35348 whole entry): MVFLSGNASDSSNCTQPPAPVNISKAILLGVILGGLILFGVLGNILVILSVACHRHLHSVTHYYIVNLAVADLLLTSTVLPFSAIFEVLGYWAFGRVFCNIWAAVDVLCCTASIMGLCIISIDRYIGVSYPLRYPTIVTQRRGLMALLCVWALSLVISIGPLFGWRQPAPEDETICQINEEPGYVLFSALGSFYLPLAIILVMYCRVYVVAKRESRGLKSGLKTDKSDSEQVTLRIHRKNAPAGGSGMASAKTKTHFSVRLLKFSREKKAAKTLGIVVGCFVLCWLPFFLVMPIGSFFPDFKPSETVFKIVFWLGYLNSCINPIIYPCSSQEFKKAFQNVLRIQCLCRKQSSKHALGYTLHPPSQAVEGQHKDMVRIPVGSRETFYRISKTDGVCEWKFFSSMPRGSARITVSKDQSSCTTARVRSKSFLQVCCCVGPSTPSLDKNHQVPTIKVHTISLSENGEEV

[7] = biological target: T4, Alpha-1B adrenergic receptor (Homo sapiens, UniProt P35368); assay: Affinity constant towards human recombinant Alpha-1B adrenergic receptor using [3H]prazosin (from CHO cells) as radioligand by radioligand binding assay; assay type: cell-based; in short: as §1
T4 sequence (P35368 whole entry): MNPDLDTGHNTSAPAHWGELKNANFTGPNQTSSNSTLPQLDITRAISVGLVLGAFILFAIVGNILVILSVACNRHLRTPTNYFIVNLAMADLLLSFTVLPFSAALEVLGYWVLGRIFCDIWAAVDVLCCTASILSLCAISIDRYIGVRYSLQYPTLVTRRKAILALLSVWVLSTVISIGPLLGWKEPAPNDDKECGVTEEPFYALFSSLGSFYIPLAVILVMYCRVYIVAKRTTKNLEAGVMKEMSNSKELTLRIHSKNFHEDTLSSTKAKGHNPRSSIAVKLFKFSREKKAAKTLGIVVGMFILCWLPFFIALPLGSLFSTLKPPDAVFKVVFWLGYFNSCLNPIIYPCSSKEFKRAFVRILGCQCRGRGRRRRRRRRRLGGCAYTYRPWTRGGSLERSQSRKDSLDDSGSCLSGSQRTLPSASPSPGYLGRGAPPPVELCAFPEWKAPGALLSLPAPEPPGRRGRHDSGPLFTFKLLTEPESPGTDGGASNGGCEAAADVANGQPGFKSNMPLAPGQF

[8] = biological target: Alpha adrenergic receptor 1A and 1D (Rattus norvegicus) (UniProt P23944+P43140); assay: Selectivity given as ratio of pKb value against Alpha-1D receptor to pKb value against alpha1A receptor in rat; assay type: functional
Alpha adrenergic receptor 1A and 1D (Rattus norvegicus), sequence (P23944 whole entry, looked up, one chain of several): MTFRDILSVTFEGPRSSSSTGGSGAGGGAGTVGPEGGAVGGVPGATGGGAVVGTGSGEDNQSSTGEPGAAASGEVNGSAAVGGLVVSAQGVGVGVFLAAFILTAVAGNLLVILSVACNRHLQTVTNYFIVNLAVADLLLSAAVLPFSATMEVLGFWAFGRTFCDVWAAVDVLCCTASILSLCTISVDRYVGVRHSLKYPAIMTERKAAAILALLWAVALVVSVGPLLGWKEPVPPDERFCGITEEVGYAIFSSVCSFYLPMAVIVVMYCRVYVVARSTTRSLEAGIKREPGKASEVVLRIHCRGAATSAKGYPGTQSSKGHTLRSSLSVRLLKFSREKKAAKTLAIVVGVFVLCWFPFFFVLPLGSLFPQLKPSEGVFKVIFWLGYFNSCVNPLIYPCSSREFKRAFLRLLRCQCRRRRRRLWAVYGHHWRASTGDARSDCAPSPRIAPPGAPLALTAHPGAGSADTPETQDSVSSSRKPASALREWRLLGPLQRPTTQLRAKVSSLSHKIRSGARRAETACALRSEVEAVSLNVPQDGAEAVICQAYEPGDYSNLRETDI

[9] = biological target: Adrenergic receptors; alpha-1 A & B (Homo sapiens) (UniProt P35348+P35368); assay: Selectivity over alpha-1a/alpha-1b; assay type: protein assay
[10] = biological target: Alpha adrenergic receptor 1A and 1B (Rattus norvegicus) (UniProt P15823+P43140); assay: Selectivity given as ratio of pKb value against alpha1A receptor to pKb value against alpha-1B receptor in rat; assay type: functional
Alpha adrenergic receptor 1A and 1B (Rattus norvegicus), sequence (P15823 whole entry, looked up, one chain of several): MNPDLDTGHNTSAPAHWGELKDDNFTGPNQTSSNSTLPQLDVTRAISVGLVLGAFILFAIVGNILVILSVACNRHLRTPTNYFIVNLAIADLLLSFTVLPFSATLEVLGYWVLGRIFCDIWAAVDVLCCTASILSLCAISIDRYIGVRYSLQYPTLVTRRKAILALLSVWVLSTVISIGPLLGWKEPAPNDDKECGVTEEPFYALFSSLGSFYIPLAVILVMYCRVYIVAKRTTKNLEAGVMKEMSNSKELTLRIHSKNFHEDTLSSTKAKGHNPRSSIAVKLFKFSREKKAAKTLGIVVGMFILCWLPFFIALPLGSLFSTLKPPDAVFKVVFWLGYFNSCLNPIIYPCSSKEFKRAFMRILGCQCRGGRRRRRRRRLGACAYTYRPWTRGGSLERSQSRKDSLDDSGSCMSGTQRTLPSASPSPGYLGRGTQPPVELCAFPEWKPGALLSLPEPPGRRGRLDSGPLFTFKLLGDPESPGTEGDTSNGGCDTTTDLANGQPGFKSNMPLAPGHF

Compound	Selectivity [1]	Ki [2] [nM]	pKb [3]	Selectivity [4]	Selectivity [5]	Ki [6] [nM]	Ki [7] [nM]	Selectivity [8]	Selectivity [9]	Selectivity [10]
O=C(O)C(=O)O.c1ccc(OCCNCC2COC(c3ccccc3)(c3ccccc3)O2)cc1 (centres undefined)	3	11.5	6.16	324	6	37.2	63.1	162	2	2
C[N+](C)(CCOc1ccccc1)CC1COC(c2ccccc2)(c2ccccc2)O1.O=C([O-])C(=O)O (centres undefined)	< 0.03	> 1000	< 5	4	< 0.02	33.9	20.4	> 15	0.6	< 0.3
CN(CCOc1ccccc1)CC1COC(c2ccccc2)(c2ccccc2)O1.O=C(O)C(=O)O (centres undefined)	< 0.9	> 1000	5.06	6	< 0.3	832	257	10	0.3	0.6
COc1ccccc1OCCNCC1COC(c2ccccc2)(c2ccccc2)O1.O=C(O)C(=O)O (centres undefined)	3	9.33	–	20	7	24.5	45.7	13	2	1
